High-throughput results (PubChem)
In the library only some 5.8% were active in any assay of this set; here they are far more common.
PTK2B oligo ant – Pyk2 (human) oligomerization antagonism; actives 0.83% (n = 99,000); Q293 cells, Pyk2 FERM NanoBiT luminescence; hits give low values; AID 1347419; z-score (the deposit names both 25 µM and 10 µM);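 active = Z-score of -3 or lower, scaled per plate to the spread of control and sample wells; inactive = z-score above -3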;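 also: negative z-score means lost luminescence so less FERM oligomerization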
FAK blocker – blocks human focal adhesion kinase activity. Q05397. AID 727. biochemical FAK kinase activity assay. actives 0.84% (n = 97,000). inhibition, %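 (tested at 7 µM)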; in the data active = inhibition above about 19%
PLK1 PBD inh – Plk1 (human) PBD binding inhibition; P53350; Plk1 PBD phosphopeptide binding, fluorescence polarization; inhibition, %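 (tested at about 20 µM)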; actives 0.13% (n = 97,000); in the data active = inhibition above about 34%, passing the limit was not always enough
PLK1 kinase inh – inhibitors of human PLK1 kinase; P53350; recombinant PLK1 kinase, TR-FRET peptide phosphorylation; inhibition, % at 10 µM; actives 0.53% (n = 97,000);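 active = inhibition of 50% or more in the single-concentration screen; inactive = inhibition below 50%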
Cav32 inh – human Cav3.2 channel inhibition, primary screen; O95180; Cav3.2-expressing cells, Fluo-4 calcium fluorescence FDSS; hits give low values; B-score at 10 µM; actives 4% (n = 100,000);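 active = single-dose well whose peak fluorescence ratio is a statistical outlier from its plate by either plate-standardised score or position-corrected B-score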
HIV Rev-RRE inh – inhibitors of HIV-1 Rev-RRE RNA interaction. Rev peptide-RRE RNA binding, FRET. inhibition, % at 8 µM. actives 0.79% (n = 97,000). AID 704;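 active = inhibition above the screen-wide mean plus 3 SD, cut at about 35% in these data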
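Test system – labelled RRE RNA duplex and labelled Rev peptide · Reagent – labelled Rev peptide · Doses – one concentration, 8 µM nominal · Incubation – 5 + 15 min at 25 °C · Signal – FRET fluorescence readout · Read-out basis – % inhibition of FRET ratio versus controls · Control set – DMSO wells as 0% and neomycin B wells as 100% inhibition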
Hits are given with their value; n = inactive; x = not tested or not shown; [ ] = remark or other dose.

SMILES	PTK2B oligo ant	FAK blocker	PLK1 PBD inh	PLK1 kinase inh	Cav32 inh	HIV Rev-RRE inh
Cc1cc(C)nc(NS(=O)(=O)c2ccc(NC(=O)CCCN3C(=O)c4ccccc4C3=O)cc2)n1	n	x	x	x	n	x
CCOC(=O)c1ccc(N2C(=O)c3n[nH]c(C)c3C2c2ccccc2)cc1 (stereo unspecified)	-3.06	n	n	n	n	n
Cc1ncsc1C(=O)N1N=C2/C(=C/c3ccccc3)CCCC2C1c1ccccc1 (stereo unspecified)	n	n	n	n	x	n
CCOC(=O)C1=C(C)N(CC(C)C)C(=O)/C1=C\c1ccc(OCC(=O)Nc2ccccc2)cc1	n	n	n	n	-5.5	n
Cc1ccc(C(=O)NCCSc2c(C)[nH]c3ccccc23)cc1[N+](=O)[O-]	x	x	x	x	-6.87	x
CCCCC(=O)Nc1ccc(C(=O)OC2CCCCC2)cc1	n	n	n	n	-4	n
CCn1c(-c2ccccc2Cl)nn(CC(=O)Nc2ccc(OC)cc2)c1=S	n	n	n	n	n	n
O=C(N1CCOCC1)N1CCCN(C(=O)N2CCOCC2)CC1	n	n	n	n	n	n
COc1ccc(N2CCCn3c2nc2c3c(=O)n(Cc3ccccc3F)c(=O)n2C)c(OC)c1	n	n	n	n	n	n
Cc1ccc2nc(CSc3nnc(Cc4cccs4)n3C3CCCCC3)cc(=O)n2c1	n	n	n	n	n	n
CCN(CC)S(=O)(=O)c1ccc2c(c1)nc(SCC(=O)N1CCOCC1)n2-c1ccccc1OC	n	n	n	n	n	n
O=C(NCCCN1CCC(Cc2ccccc2)CC1)C1CC(=O)N(C2CCCCCC2)C1 (stereo unspecified)	n	n	n	n	n	n
CCCCNC(=O)c1sc2ncnc(N3CCc4ccccc4C3)c2c1C	n	n	n	n	-5.1	n
COc1ccc(-n2c(C)cc(C(=O)Cn3c(NCCO)nc4ccccc43)c2C)cc1	n	n	n	n	-6.77	n
CC1CCCN(C(=O)CSc2cnc3ccccc3n2)C1 (stereo unspecified)	n	n	n	n	n	n
Cc1ccc2c(c1)COc1c3ccc(C(=O)NC(C)C)cc3nn1-2	x	x	x	x	n	x
CCOc1cc2nc(-c3ccc(OC)c(OC)c3)nc(N3CCOCC3)c2cc1OC	x	n	n	n	-5.97	n
CCOC(=O)C1=C(c2cccc(Oc3ccccc3)c2)NC(=S)NC1C (stereo unspecified)	n	n	n	n	-8.27	n
Cc1cc(Br)ccc1OCC(=O)N(Cc1nc(-c2ccccc2)no1)C(C)C	n	n	n	n	-4.78	n
O=C1N(CC(=O)N2CCc3ccccc32)CCN1Cc1ccc(Cl)cc1	n	n	n	n	-4.5	n
Nc1[nH]c(=S)[nH]c(=O)c1-c1ccccc1	n	n	n	n	n	138.6[fluorescence artefact?]
CCC(=O)Nc1cc(C)c(NC(=O)CCc2ccccc2)cn1	n	n	n	n	n	37.8
CC(=O)N1N=C(c2ccc3nccnc3c2)CC1c1ccccc1 (stereo unspecified)	n	n	n	n	n	n
O=S(=O)(Nc1nc2ccccc2nc1N1CCN(c2ccccn2)CC1)c1ccc(Cl)cc1	n	n	n	n	-4.7	36
CCOC(=O)c1sc(N(Cc2ccccc2)C(=O)CSc2nnc(C3CC3)n2N)nc1C	n	x	x	x	n	x
SMILES	PTK2B oligo ant	FAK blocker	PLK1 PBD inh	PLK1 kinase inh	Cav32 inh	HIV Rev-RRE inh
O=C(CN1C(=O)C2C3C=CC(C3)C2C1=O)Nc1nc2ccccc2[nH]1 (stereo unspecified)	n	n	n	n	n	n
CCCCCn1c2nc3ccccc3nc2c2c(=O)n(CC(C)C)cnc21	n	n	n	n	n	n
Cc1ccc2nc(SCC(=O)Nc3cccc([N+](=O)[O-])c3)[nH]c2c1	n	n	n	n	n	n
CCC(C)NC(=O)C1c2ccccc2C(=O)N(c2ccc(OC)cc2)C1c1ccc(OC)cc1 (stereo unspecified)	n	n	n	n	n	n
CCn1c(NCc2cc(OC)ccc2OC)nc2ccccc21	n	n	n	n	n	n
COC(=O)/C(=C(/F)Sc1cc(C)c(O)c(C)c1)C(F)(F)F	n	n	n	n	n	n
CCCCC(=O)Nc1ccc(Br)cn1	n	n	n	n	n	n
O=C(Nc1cccc(F)c1)N1CC=C(c2ccc(Cl)cc2)CC1	n	n	n	n	-7.41	n
COc1ccc(NC(=O)c2oc3ccccc3c2NC(=O)c2ccco2)cc1	-3	n	n	n	n	n
Cc1ccc(C2N(C)c3ccccc3-c3nc4ccccc4n32)o1 (stereo unspecified)	n	n	n	n	-5.37	n
Cc1ccccc1NC(=O)c1cccc(N2C(=O)C3C4CCC(C4)C3C2=O)c1 (stereo unspecified)	n	n	n	n	n	n
COC(=O)c1sccc1NC(=O)C12CC3CC(CC(C3)C1)C2	n	n	n	n	n	n
COc1cccc(NC(=O)c2ccc(CN3CCN(c4ccccc4)CC3)cc2)c1	n	n	n	n	-5.42	n
C[C@@H]1C=C(C(=O)NCc2nc3ccccc3[nH]2)O[C@H](OCCCCO)C1	x	x	x	x	n	x
COc1ccc2cnnc(SCC(=O)Nc3ccc(C(C)=O)cc3)c2c1OC	n	x	x	x	x	x
COc1ccc(N2CC(C)Cn3c2nc2c3c(=O)n(Cc3ccc(F)cc3)c(=O)n2C)c(OC)c1 (stereo unspecified)	n	n	n	n	-4.67	n
CCN(CC)c1ccc2cc(C(C)=O)c(=O)oc2c1	n	n	n	n	-10.3	126.1[fluorescence artefact?]
O=C(NCCCN1CCCC1=O)c1ccc(Cl)c(NS(=O)(=O)c2ccc(F)cc2)c1	n	n	n	n	n	n
Cc1ccc(C(=O)NCCSc2ccc(Cl)cc2)cc1[N+](=O)[O-]	n	n	n	n	-5.81	n
O=C1Nc2cc(Cl)ccc2Nc2cscc21	x	x	x	x	n	x
Cc1onc(-c2c(F)cccc2Cl)c1C(=O)Nc1nc2c(s1)CCCC2	-3.6	n	n	n	n	n
Cc1cc(N2CCN(C)CC2)nc2ccc(NC(=O)CCC(=O)NCc3ccco3)cc12	n	n	n	n	n	n
COc1ccc(NC(=O)c2c(OC)cccc2OC)c(OC)c1	-4.38	n	n	n	n	n
C/C(=C/Cc1c(O)cc2oc(C)cc(=O)c2c1O)COC1OC(CO)C(O)C(O)C1O (stereo unspecified)	x	x	x	x	n	x
O=c1c2ccccc2nc(-c2ccc(Cl)c(Cl)c2)n1O	n	n	n	n	-4.26	n
Cc1ccc(NC(C)c2cc(Cl)ccc2O)cc1 (stereo unspecified)	n	n	n	n	n	n
CCCOc1cc(N(CC)CC)ccc1/C=C(/C#N)c1nc2ccc(C)cc2[nH]1	n	n	n	n	-5	133[fluorescence artefact?]
COCCn1c(-c2ccc(OC(F)(F)C(F)C(F)(F)F)cc2)nc2c1c(=O)[nH]c(=O)n2CC(C)C (stereo unspecified)	n	n	n	n	n	n
COc1ccccc1NC(=O)N(Cc1ccco1)Cc1cc2cc(C)cc(C)c2[nH]c1=O	n	n	n	n	-5.1	n
